98 molecules from ChEMBL document CHEMBL4513216, “Probing the Open Global Health Chemical Diversity Library for Multistage-Active Starting Points for Next-Generation Antimalarials” (ACS Infect Dis, 2020) can be followed below.

Molecules are shown by their SMILES.

The data set is described as follows: Toxicity liver stage against HepG2, at 10uM. In kind it is cell-based. Set-up: test concentration 10 uM, cell line HepG2-A16-CD81EGFP. As to conditions: human, HepG2-A16-CD81EGFP cells; read-out: INHIBITION
Summed up: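 Uninfected HepG2-A16-CD81EGFP cells, 3 × 10^3 per well, 1536-well, plated on prespotted compound at 10 μM final, parasite-free screening media added to match infected plates; puromycin 10 μM positive, DMSO 0.5% negative; run in parallel with 48 h PbLuc assay at 37 °C, 5% CO2; viability by CellTiter-Glo luminescence, normalized to controls.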
For the molecule `Cc1cc2nc(-c3cn(C4CCNCC4)nn3)[nH]c2cc1C`, the cytotoxicity at 10 µM was -8.1%. Consider `O=S(=O)(CC1CCCN1S(=O)(=O)c1cccnc1)c1ccccc1` (stereo not drawn), for which the cytotoxicity at 10 µM was -4.31%.

Regarding `O=C1CCSCC(C(=O)N2CCC(O)CC2)N1` (stereo not drawn), the cytotoxicity at 10 µM is -4.2%.

Take `Cn1ccc2ccc(C(=O)Nc3nc[nH]n3)cc21`: the cytotoxicity at 10 µM was -1.55%.

In the case of `O=C(c1ccco1)N1CC[C@H]2C[C@@H](c3nccs3)O[C@@H]2C1`, the cytotoxicity at 10 µM was found to be 0.428%. On to `O=C(CCNCc1cccc(O)c1)N1CCc2sccc2C1`, for which the cytotoxicity at 10 µM is 16%. For the molecule `COc1cc(OC)nc(N2CCCC(c3nccn3CCN(C)C)C2)n1` (stereo not drawn), the cytotoxicity at 10 µM came to 5.12%.

On to `O=C(Cc1ccco1)N1C[C@@H]2COC[C@]2(COCC2CCOCC2)C1`, for which the cytotoxicity at 10 µM is -102%. Under `COc1ncccc1C(=O)N1CC[C@H]2C[C@@H](c3noc(C)n3)O[C@@H]2C1` stands 4.76%; under `Nc1nccc(N2C[C@@H](CN3CCCCC3)[C@@H](CO)C2)n1`, -2.16%; under `COCc1noc(CCNc2nc(CC3CC3)nc3c2CCNCC3)n1`, -4.1%.

As to `CCc1nc(CNc2ccc(F)cc2I)no1`, the cytotoxicity at 10 µM came to 3.36%. For the molecule `CC(C)C(=O)Nc1ncn(Cc2cccc(Br)c2)n1`, the cytotoxicity at 10 µM is -9.95%.

For the molecule `Cc1ccc(CN(C)C(=O)CN2CCOC(Cn3cccn3)C2)o1` (stereo not drawn), the cytotoxicity at 10 µM was -0.906%.

Consider `Cc1cnn(C(C)C2CC2)c1NC(=O)c1ccncc1` (stereo not drawn), for which the cytotoxicity at 10 µM was -8.48%. Consider `COC(=O)c1ccc(Cl)c(NS(=O)(=O)c2cnn(C)c2)c1`, for which the cytotoxicity at 10 µM came out at 0.214%. With `O=C(O)C1(n2ccc(-c3ccco3)n2)CCN(Cc2ccccn2)CC1`, the cytotoxicity at 10 µM is -137%. On to `COc1ccc(CCN2CCCC(Cn3nc(C)nc3C)C2)cc1` (stereo not drawn), for which the cytotoxicity at 10 µM is -3.34%. As for `COc1cccc(CN2C[C@@H]3COC[C@]3(COCc3ccccn3)C2)c1`, the cytotoxicity at 10 µM is -88.8%. Consider `c1cncc(CNc2ccccc2-c2nn[nH]n2)c1`, for which the cytotoxicity at 10 µM stood at 9.35%. For `CC(C)CCN1CCc2nc(N3CCOCC3)nc(NC(C)C)c2C1`, the cytotoxicity at 10 µM is -113%. Turning to `COc1cccc(CN2CCOC(c3cnccn3)C2)c1F` (stereo not drawn), the cytotoxicity at 10 µM stood at 8.63%. Take `COc1ccc(CNC2CCN(CCc3ccncc3)CC2)cc1O`: the cytotoxicity at 10 µM was -10.5%. Take `Cc1cnn(C2CN(CC(=O)NCCOc3ccccc3)C2)c1`: the cytotoxicity at 10 µM was -16.7%.

As to `O=C(c1ccco1)N1CCCC2(CN(Cc3ccoc3)CCO2)C1` (stereo not drawn), the cytotoxicity at 10 µM is -2.59%. With `CCCc1n[nH]c(C2CN(CCCS(=O)(=O)N(C)C)CCO2)n1` (stereo not drawn), the cytotoxicity at 10 µM was -11.9%.

For the molecule `COc1ccc(-n2cccn2)c(CN2CCC(O)(CO)CC2)c1`, the cytotoxicity at 10 µM amounted to 3.4%. Consider `Cc1cc(C)n(CCCNC(=O)C(C)NC(=O)CC2CCCCC2)n1` (stereo not drawn), for which the cytotoxicity at 10 µM was -1.06%. Under `COc1cccc2c1OCC(CNc1cc(N)nc(SC)n1)C2` (stereo not drawn) stands 3.37%; under `CCCN1CCC2(CC1)CN(C(=O)c1cccnc1)c1ccc(F)cc12`, -104%. Turning to `COc1cccc([C@@H]2CN(C3CCCC3)C[C@H]2C(=O)O)c1`, the cytotoxicity at 10 µM was -5.89%.

In the case of `CCO[C@@H]1CC[C@H]2[C@H]1OCCN2CCOCc1ccccc1`, the cytotoxicity at 10 µM was -111%.

`O=C(NC1CCCC1)c1nc2c(o1)CN(C(=O)CCO)C2`: the cytotoxicity at 10 µM came out at 5.38%. As to `COCCNC(=O)Nc1ccc(-c2nc(C(C)C)no2)cc1`, the cytotoxicity at 10 µM worked out at 0.0793%. In the case of `CN(Cc1ccsc1)C(=O)c1cc(S(=O)(=O)N(C)C)ccc1Cl`, the cytotoxicity at 10 µM was 15%.

In the case of `CN1CCN(CCCNCc2cc(O)c3cc(F)ccc3n2)CC1`, the cytotoxicity at 10 µM was -45.4%. In the case of `Cc1cc(CNC(=O)Nc2cccc(COCCOC(C)C)c2)no1`, the cytotoxicity at 10 µM is 11%. On to `COC(=O)C(C)(C)NC(=O)c1scnc1Cl`, for which the cytotoxicity at 10 µM is -2.31%.

`COc1ccc(C2CCCN2C(=O)NCCCn2ccnc2)cc1` (stereo not drawn): the cytotoxicity at 10 µM was -13.4%. As to `Cc1csc(N2CCN(C(=O)C(C)n3cncn3)CC2)n1` (stereo not drawn), the cytotoxicity at 10 µM worked out at 0.652%. On to `Cc1cnn(CC2CN(Cc3nnc(-c4ccccc4)o3)CCO2)c1` (stereo not drawn), for which the cytotoxicity at 10 µM is -6.61%. Under `CC(C)Nc1ccc(-c2ccnc3c2ccn3C)nn1` stands -7.94%.

For `O=C(c1cc[nH]n1)N1CCC(c2nccn2Cc2ccncc2)CC1`, the cytotoxicity at 10 µM stood at 0.216%. Under `Cc1nc2c(c(C)c1CC(=O)NCc1cccs1)c(=O)[nH]n2C` stands -34.2%. Consider `CC(C)c1nn2c(-c3cnn(C)c3)nnc2s1`, for which the cytotoxicity at 10 µM was -8.75%. Take `O=C(CCn1cncn1)NCC(c1ccco1)N1CCCC1` (stereo not drawn): the cytotoxicity at 10 µM is -3.62%. Under `O=C1CC[C@@H](CN(Cc2ccncc2)Cc2nc(CC3CC3)no2)N1` stands 3.86%; under `COc1cccc(CC2CN(C3CCC3)CCO2)c1` (stereo not drawn), 0.388%; under `CCn1nnc2cc(C(=O)N3CCCC3Cn3cc(C)cn3)ccc21` (stereo not drawn), -9.8%. Consider `O=C(c1cccc2cccnc12)N1CCCC(n2ccnc2)C1` (stereo not drawn), for which the cytotoxicity at 10 µM was -5.75%. Regarding `COCC(=O)N1C[C@@H](CN2CCCN(C)CC2)[C@@H](CO)C1`, the cytotoxicity at 10 µM was -3.85%. Turning to `c1ncn(CC2CCCN(Cc3noc(C4CC4)n3)C2)n1` (stereo not drawn), the cytotoxicity at 10 µM amounted to 0.428%.

As to `COc1ccc(C(=O)NCCC(N)=O)c(I)c1`, the cytotoxicity at 10 µM stood at 9.34%. In the case of `O=C(O)c1c(-c2cccnc2)ncc2c1CCN(CC1CCOC1)C2` (stereo not drawn), the cytotoxicity at 10 µM is -2.55%. For `CN(C)C[C@@H]1CN(C(=O)Cc2ccccc2)C[C@@H]1CO`, the cytotoxicity at 10 µM was -1.07%. For `CCCS(=O)(=O)N1CCC2(CCCN(Cc3cccc(F)c3F)C2=O)C1` (stereo not drawn), the cytotoxicity at 10 µM came out at 10.3%. Turning to `Cc1c(Cl)c(C(F)(F)F)nn1C(C)C(=O)NC1CCN(C)CC1` (stereo not drawn), the cytotoxicity at 10 µM was -3.13%. Under `Cc1noc(CNc2ccccc2CC(=O)N(C)C)n1` stands 2.69%. Turning to `COc1ccc(NC(=O)Cn2nc(C)c(C)cc2=O)c(OC)c1`, the cytotoxicity at 10 µM was -3.62%.

In the case of `CCCn1nc(C)c(CNS(=O)(=O)NCc2ccccc2)c1C`, the cytotoxicity at 10 µM was -5.05%. On to `CN(C)Cc1ccc(C2CCCCN2C(=O)c2cc(C3CC3)n[nH]2)cc1` (stereo not drawn), for which the cytotoxicity at 10 µM was -9.09%. Under `O=C(c1ccccc1)N1CCC[C@]2(C[C@@H](OCc3ccccn3)CO2)C1` stands -67.5%.

With `CC(=O)Nc1ncc(S(=O)(=O)Nc2cccc(O)c2)s1`, the cytotoxicity at 10 µM came out at 8.49%. Consider `CC(C)c1nc(C2CCCN(C(=O)Cn3ccccc3=O)C2)no1` (stereo not drawn), for which the cytotoxicity at 10 µM is -16.3%. Consider `CCS(=O)(=O)N1CCc2ccc(=O)n(CC3CC3)c2CC1`, for which the cytotoxicity at 10 µM was found to be 7.95%. With `CCc1ccc(OCC(O)CN2CCN(CCO)CC2)cc1` (stereo not drawn), the cytotoxicity at 10 µM is -11.9%.

Take `Cc1cnn(CC2CCCN2c2ncnc3c2CCC3)c1` (stereo not drawn): the cytotoxicity at 10 µM stood at 7.84%. Consider `CCC(NCc1ncc[nH]1)c1nc(C(F)(F)F)cs1` (stereo not drawn), for which the cytotoxicity at 10 µM worked out at 8.02%. For the molecule `CNc1cc(-c2ccncc2)ncn1`, the cytotoxicity at 10 µM is -13.9%.

As to `Cn1ccnc1CN1CCC(Cc2ccccn2)CC1`, the cytotoxicity at 10 µM is -10.2%.

For the molecule `Cc1nnc(SCCCNc2cc(C3CC3)ncn2)s1`, the cytotoxicity at 10 µM came to 19.8%.

Turning to `O=S(=O)(C1CC1)N1CCC2(CN(c3ncccn3)C2)C1`, the cytotoxicity at 10 µM was -98.4%. On to `Cc1cnc(NC(=O)C(C)Oc2ccc3c(c2)OCO3)s1` (stereo not drawn), for which the cytotoxicity at 10 µM is -5.22%. `Cc1nc(O)cc(C2CCN(Cc3cccc(F)c3F)C2)n1` (stereo not drawn): the cytotoxicity at 10 µM is -1.19%. Regarding `CCOc1ccc(CN2CC[C@@](C)(O)[C@@H](Cc3ccccc3)C2)cn1`, the cytotoxicity at 10 µM is -2.02%. Take `O=C(NCC1CC1)c1nc(COc2ccc3c(c2)OCO3)no1`: the cytotoxicity at 10 µM amounted to 8.89%. With `CCOCC1CN(C(=O)c2cnoc2C)Cc2cn(CC3CC3)nc21` (stereo not drawn), the cytotoxicity at 10 µM was found to be 17%. Regarding `Cc1cc(C)cc(N2CC(c3nnc(N)s3)CC2=O)c1` (stereo not drawn), the cytotoxicity at 10 µM was found to be 4.29%. For the molecule `COC[C@]1(O)CCN(Cc2ccc(N(C)C)nc2)CC1(C)C`, the cytotoxicity at 10 µM is 7.63%. Take `CC(C)C(=O)N1CCCC1C(=O)Nc1cc(C(F)(F)F)ccc1F` (stereo not drawn): the cytotoxicity at 10 µM was -0.359%. Consider `CC(C)=CCN1CC2(CCN(Cc3c(F)cccc3F)CC2)CC1=O`, for which the cytotoxicity at 10 µM was -17%. Regarding `O=C(NCc1ccc(C(=O)O)o1)c1ccc(F)cc1`, the cytotoxicity at 10 µM was 13.2%. Turning to `CCCN(C)CC1CCN(c2ncc(Br)cn2)C1` (stereo not drawn), the cytotoxicity at 10 µM is -6.68%.

Take `Cc1noc(C)c1CC(=O)NCC(C)N1CCOCC1` (stereo not drawn): the cytotoxicity at 10 µM was -52%. Turning to `CCS(=O)(=O)N1CCc2c(COCc3ccncc3)cncc2C1`, the cytotoxicity at 10 µM was -84.1%. The figure for `CC(C)(C#N)c1ccccc1CN1CCC(N2CCCC2=O)CC1` is 2.35%. As to `O=C(c1cnccn1)N1C[C@@H](OCc2ccncc2)[C@@H]2OCCC[C@@H]21`, the cytotoxicity at 10 µM was -2.91%. Under `Cc1cccc(-n2ncc3c2CCCC3NCc2cccc(O)c2)c1C` (stereo not drawn) stands 3.11%; under `COCc1ccccc1C(=O)NCC(O)c1ccccc1F` (stereo not drawn), -3.67%; under `CNc1cncc(C2CCCN2Cc2ccccn2)n1` (stereo not drawn), 0.0241%.

Take `COCCN1CCN(Cc2cccnc2)[C@H]2CS(=O)(=O)C[C@H]21`: the cytotoxicity at 10 µM came out at 6.03%.

Take `COCCN(Cc1ccc(F)cc1Cl)C(=O)c1cc[n+]([O-])cc1`: the cytotoxicity at 10 µM is 4.75%. In the case of `CN(C)c1cc(C(=O)N2CCCC(n3cccn3)C2)ccn1` (stereo not drawn), the cytotoxicity at 10 µM is -0.781%. Regarding `COC1CCN(C(=O)Cn2ccc3ccccc32)CC1`, the cytotoxicity at 10 µM was -12.7%.

On to `CCCN(C(=O)CN1CCN(CCO)CC1)C1=CCCCC1`, for which the cytotoxicity at 10 µM was determined as 6.45%.

`CCCNC(=O)CCC(=O)N1CCC(c2noc3cc(F)ccc23)CC1`: the cytotoxicity at 10 µM was determined as 2.45%. For the molecule `CN(C)CCOCC1CN(Cc2ccccn2)Cc2nnn(C)c21` (stereo not drawn), the cytotoxicity at 10 µM is 5.5%. Regarding `O=C(Nc1cccnc1-n1cncn1)N(C1CCCC1)C1CC1`, the cytotoxicity at 10 µM is -10.9%.
